Test results: publication PMC8177101 (Chemical research in toxicology, 2020)

How the values were obtained:
[1] = tested on: HapMap lymphoblastoid cell lines; assay: Micronuclei; assay type: cell-based, human; conditions: then 96 h in fresh media, averaged over all cell lines
Summary of the method: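 Ten GSTT1-negative and 8 GSTT1-positive lymphoblastoid lines were grown in RPMI 1640 with 15% heat-inactivated FBS at 37 °C, 5% CO2, passage <10. Cells were seeded at 0.5 million per 4 ml and rested 24 h. They were exposed to 0, 5 or 10 μM test compound for 6 h in triplicate, pelleted, then held 96 h in fresh medium. Micronuclei were scored with the Litron kit by flow cytometry.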

[2] = ref [10], [11]; cited from earlier work
[3] = CellTiter Glo cytotoxicity; assay type: cell-based; conditions: human
Summary of the method: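 Human HapMap lymphoblastoid lines grown in RPMI 1640 with 15% heat-inactivated FBS at 37 °C, 5% CO2, low passage (<10). Preliminary cytotoxicity dose-response to the test compound (a diepoxide) read by CellTiter Glo as cellular ATP level; IC50 taken from the dose-response curves.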

[4] = tested on: HapMap lymphoblastoid cell lines; assay: Apoptosis, Annexin V / PI flow cytometry; assay type: cell-based, human; conditions: 0, 5 or 10 μM DEB, 24 h, 18 cell lines; Anova p < 0.001

C1OC1C1CO1 (centres unmarked) [DEB, 1,2,3,4-diepoxybutane]
fold increase of mean percent of MN positive cells ([1]; 5 μM DEB 6 h): 1.8 fold | fold increase of mean percent of MN positive cells ([1]; 10 μM DEB 6 h): 2.4 fold | mutagenic potency as compared to BD-derived monoepoxides [2]: up to 200 fold | IC50 [3]: 2 to 6 µM | percentage of Annexin V-labeled cells [4]: increase in the percentage of Annexin V-labeled cells
